Publication PMC7482441 (Pharmacological Research, 2020)

Tests used:
[1] = system: TR (Transferrin receptor); assay: Circulating biomarker, baseline vs 4-week treatment; format: in vivo, human; settings: 20 DMD patients, OLink, p-value 3.0e-6, FDR 0.0004
[2] = system: IGFBP1; assay: as above; format: in vivo, human; settings: 20 DMD patients, OLink, p-value 1.7e-8, FDR 4e-6
[3] = system: UMX 101 hamsters; settings: lifelong preventive treatment; cited from earlier work
[4] = system: CCL15; assay: Circulating biomarker, baseline vs 4-week treatment; format: in vivo, human; settings: 20 DMD patients, OLink, p-value 0.0003, FDR 0.17
[5] = system: MCP1; assay: as above; format: in vivo, human; settings: 20 DMD patients, OLink, p-value 0.0016, FDR 0.39
[6] = system: TNFα; assay: as above; format: in vivo, human; settings: 20 DMD patients, Luminex, p-value 0.0009, FDR 0.24
[7] = system: Golden Retriever muscular dystrophy (GRMD) dogs; settings: treatment in a preventing setting; cited from earlier work
[8] = system: skeletal muscle; assay: NMRI of skeletal muscle; format: in vivo, human; settings: dose escalation, 4-week treatment
How it was run: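 NMRI of both lower limbs was acquired locally at baseline and week 4 of oral treatment (50–300 mg TID, 4 ascending-dose cohorts). Indices were water T2 and fat fraction in skeletal muscle. Descriptive statistics were produced per cohort.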

[9] = system: SCGB3A2; assay: Circulating biomarker, baseline vs 4-week treatment; format: in vivo, human; settings: 20 DMD patients, OLink, p-value 1.3e-5, FDR 0.001
[10] = system: mdx mice; settings: short and long term studies in mdx mice; cited from earlier work
[11] = system: MB (Myoglobin); assay: Circulating biomarker, baseline vs 4-week treatment; format: in vivo, human; settings: 20 DMD patients, OLink, p-value 0.0036, FDR 0.79
[12] = system: FAS; assay: as above; format: in vivo, human; settings: 20 DMD patients, OLink, p-value 0.0007, FDR 0.24

[H]/N=C(\N)NC(=O)c1cc(S(C)(=O)=O)c(S(C)(=O)=O)cc1C [Rimeporide]
TR: Term (TRT, linear mixed effect model, Day 28 vs Day 0) [1]: 0.5252
IGFBP1: Term (TRT, linear mixed effect model, Day 28 vs Day 0) [2]: −2.7123
mortality [3]: dramatic reduction in mortality
CCL15: Term (TRT, linear mixed effect model, Day 28 vs Day 0) [4]: −0.4489
MCP1: Term (TRT, linear mixed effect model, Day 28 vs Day 0) [5]: −0.5675
TNFα: Term (TRT, linear mixed effect model, Day 28 vs Day 0) [6]: −0.1726
cardioprotection [7]: confirmed the cardioprotective role
NMRI indices in skeletal muscle [8]: No notable change
SCGB3A2: Term (TRT, linear mixed effect model, Day 28 vs Day 0) [9]: −0.5466
effects in skeletal and cardiac muscles [10]: potent anti-inflammatory and anti-fibrotic effects
MB: Term (TRT, linear mixed effect model, Day 28 vs Day 0) [11]: −0.6763
FAS: Term (TRT, linear mixed effect model, Day 28 vs Day 0) [12]: −0.2823
